High-throughput results from PubChem BioAssay.
Lmaj promast: inhibitors of Leishmania major promastigote growth | Leishmania major promastigotes, resazurin fluorescence viability | inhibition, % at 10 µM | actives 9% (n = 200,000) | AID 1063; in the data active = inhibition above about 50%;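 also: promastigotes grown with compound for 44 hours at 28 °C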
Mdm2 ligase inh: inhibitors of human Mdm2 E3 ubiquitin ligase; cell-based MDM2 ubiquitination luciferase reporter, 2 h; 0 = plate control, 100 = twice control, blank-subtracted; signal enhancement, % at 5 µM; Q00987; actives 0.11% (n = 210,000);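 active = signal enhancement of 30% or more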;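 also: luminescence tracks abundance of the self-degrading MDM2-luciferase fusion protein; higher signal means inhibition of MDM2 E3 ligase activity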
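Assay system: stable mammalian line carrying autodegrading MDM2–luciferase fusion reporter; amount: 2000 cells seeded into each well; buffer or medium: DMEM; benchmarks: plate control and blank wells; signal: luciferase luminescence; timing: 2 h compound exposure at 37 °C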
S1P4 antagonist: human S1P4 receptor antagonism; O95977; S1P4-expressing cells, antagonist mode, reporter read-out; inhibition, % at 4.98 µM; actives 0.26% (n = 220,000); AID 1510; in the data active = inhibition above about 29%;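 also: 0% = wells stimulated with agonist and 100% = vehicle wells without agonist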
Target sequence (O95977 whole entry, looked up): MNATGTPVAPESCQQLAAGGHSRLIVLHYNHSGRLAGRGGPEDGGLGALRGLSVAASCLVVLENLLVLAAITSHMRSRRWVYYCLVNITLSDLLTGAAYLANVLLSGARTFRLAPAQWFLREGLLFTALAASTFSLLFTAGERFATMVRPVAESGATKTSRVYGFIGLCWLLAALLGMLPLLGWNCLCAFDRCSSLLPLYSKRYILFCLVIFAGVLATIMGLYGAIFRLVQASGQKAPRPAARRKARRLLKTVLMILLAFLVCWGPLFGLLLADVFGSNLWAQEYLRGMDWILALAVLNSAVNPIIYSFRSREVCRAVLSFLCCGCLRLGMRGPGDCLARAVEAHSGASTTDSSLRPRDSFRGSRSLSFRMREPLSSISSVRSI
S1P3 antag: blocks the human S1P3 receptor; CHO S1P3 NFAT-BLA reporter, FRET fluorescence, antagonist mode; inhibition, % at 4.98 µM; actives 0.27% (n = 170,000);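 active = inhibition above the plate cutoff, the mean inhibition of test wells on that plate plus 3 SD, cut at about 28% in these data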;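 also: cells challenged with S1P at its EC80 of 0.8 µM; blue over green emission ratio from cleaved BLA substrate after 4 h stimulation; 0% = S1P-stimulated wells and 100% = unstimulated DMSO-only wells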
S1P4 ag: human S1P4 receptor agonism. activation, % at 4.98 µM. actives 0.35% (n = 220,000). S1P4-expressing cell line, agonist reporter assay. O95977; in the data active = activation above about 11%;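 also: 0% = DMSO vehicle and 100% = reference agonist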
Numbers without * were called inactive; x = no result given. Many of the other results were omitted from the sample, so hits are more common in it than they were.

SMILES | Lmaj promast | Mdm2 ligase inh | S1P4 antagonist | S1P3 antag | S1P4 ag
CCCCc1ccc(NC(=S)N2CCC(O)CC2)cc1 | -7 | -4 | 11 | -3 | 0
CCCCn1c(SCC(=O)N2c3ccccc3Sc3ccccc32)nc2c1c(=O)n(C)c(=O)n2C | 78* | x | -3 | x | 1
Cc1cccc(CN2CCN(c3ccccn3)CC2)c1 | 2 | x | -1 | -4 | 1
O=C(/C=C/c1cccc(Cl)c1)N1CCC(Cc2ccccc2)CC1 | 50* | -6 | -11 | 0 | -1
Cc1ccc(OCCOC(=O)CCc2nc3ccccc3c(=O)[nH]2)cc1 | -12 | -6 | -12 | -22 | 0
COc1c(Cl)cc(Cl)cc1CNc1ccc(S(N)(=O)=O)cc1 | 2 | 9 | -15 | -6 | 3
Cc1c(Cl)cccc1-c1ccc(/C=N/n2cnnc2)o1 | 69* | -19 | -16 | x | 1
O=C(c1cc2cc(Br)ccc2s1)N1CCOCC1 | -14 | 0 | -12 | -1 | 1
CCOC(=O)c1c(C)[nH]c(C(=O)N/N=C/c2cccc(OC)c2)c1C | 5 | -5 | -20 | -5 | 0
CC1(C)CC(Cc2nc(=S)[nH][nH]2)C(=O)O1 (configuration not stated) | -4 | -12 | 13 | 9 | 2
CSc1ccc(CN2C(=O)NC3(CCCCCCC3)C2=O)cc1 | 20 | -10 | -5 | 9 | -2
CCCOc1ccc(N2C(=O)CC(N(CCc3ccc(OC)cc3)C(=O)c3ccccc3)C2=O)cc1 (configuration not stated) | x | -1 | -21 | -6 | 0
Cc1[nH]nc2c1C(c1ccsc1C)C(C#N)=C(N)O2 (configuration not stated) | 77* | -2 | -6 | x | 0
CCCCCCOc1ccc(/C(N)=N/O)cc1 | 87* | -8 | 1 | 47 | 2
CC(C)c1ccc(NC(=O)c2sccc2-n2cccc2)cc1 | 14 | -7 | 7 | -1 | -1
Cc1ccc(C(=O)/C=C/c2cn(CC(O)CN3CCOCC3)c3ccccc23)cc1 (configuration not stated) | 53* | 0 | 2 | 18 | 2
O=[N+]([O-])c1ccccc1/C=C/CN1CCCCC1 | 75* | -13 | -9 | x | 0
Cc1cc(C)cc(-n2c(C)cc(/C=C3\C(=N)N4N=C(CC(C)C)SC4=NC3=O)c2C)c1 | 3 | -4 | 1 | -21 | 0
Cc1ccc2ncnc(Nc3cccc(C(=O)O)c3)c2c1 | 4 | -5 | -2 | -11 | 0
CCC(=O)N(Cc1c(C)nn(-c2ccccc2)c1Cl)c1ccc(Cl)cc1 | 65* | -10 | -7 | 10 | 2
CCOC(=O)c1ccc(S(=O)(=O)N2CCN(C(=O)CSc3nc4ccccc4o3)CC2)cc1 | -4 | -2 | -12 | -6 | 0
O=C(NNc1ccc(C(F)(F)F)cc1[N+](=O)[O-])c1ccc(NS(=O)(=O)c2ccc(F)cc2)cc1 | 52* | -10 | -19 | -9 | 1
CC1CCN(C(=O)C2CCN(CCCc3ccccc3)CC2)CC1 | 53* | -9 | -17 | -46 | 0
COc1ccc(/C=C/C(=O)NCC(=O)N/N=C(/CCC(=O)O)c2ccccc2)cc1 | x | -14 | -7 | -9 | 0
CC(/C=C/c1cccc([N+](=O)[O-])c1)=N\NC(=O)c1ccncc1 | 55* | -4 | 1 | -11 | 1
SMILES | Lmaj promast | Mdm2 ligase inh | S1P4 antagonist | S1P3 antag | S1P4 ag
CCOC(=O)c1c(C)n(-c2ccccc2)c2ccc(O)cc12 | -4 | 5 | -3 | 9 | 2
CC1=CC(C)(C)Nc2ccc(OC(=O)CCN3C(=O)c4ccccc4C3=O)cc21 | 79* | -8 | 6 | 1 | 1
O=S(=O)(c1ccc(F)cc1)c1snnc1-c1ccccc1 | 81* | -14 | 9 | -17 | -1
Fc1cccc(F)c1-n1c(CN2CCCCC2)csc1=S | 56* | -14 | -15 | 5 | 1
CCOc1cccc2sc(N(CCCN(C)C)C(=O)c3ccc(S(=O)(=O)N(C)c4ccccc4)cc3)nc12 | 88* | -4 | -3 | -16 | -1
Cc1[nH]c2ccccc2c1C(=O)CN1C(=O)NC2(CC(C)CC(C)(C)C2)C1=O (configuration not stated) | 90* | -13 | 2 | 3 | 0
Cc1ccc(NC(=O)C2CCN(S(=O)(=O)c3cccs3)CC2)cc1 | -1 | -4 | -10 | 4 | 2
CC1=C(C(=O)N(C)C)C(c2ccc(C)s2)NC(=S)N1 (configuration not stated) | -5 | -29 | -15 | -9 | 2
N#Cc1cc2c(=O)n3ccccc3nc2n(-c2ccc(Cl)cc2)c1=O | -2 | -7 | -15 | -8 | 9
Cc1ccsc1/C=N/n1c(C2CCCCC2)n[nH]c1=S | -2 | -10 | -10 | 5 | 5
CSCCC(NS(=O)(=O)c1ccc(Cl)cc1)C(=O)OCC(=O)c1c(C)[nH]c2ccccc12 (configuration not stated) | 48 | -10 | -10 | 0 | -1
CCN(CC)S(=O)(=O)c1cccc(-c2cn3cc(C)ccc3n2)c1 | 85* | -21 | -4 | x | 2
Cc1ccc(-n2cc(CN3CCC(CO)(Cc4cccc(C(F)(F)F)c4)CC3)cn2)cc1 | 99* | -7 | 8 | -7 | -1
COc1cc(CNCCCN2CCOCC2)cc(Br)c1OCC(=O)N1CCCCC1 | -4 | -10 | -16 | x | 1
Cc1ccc(-c2nc3ncccc3o2)cc1NC(=O)CC(C)C | 92* | 3 | -22 | 7 | 0
COc1ccc(NC(=O)NC23CC4(C)CC(C)(CC(C)(C4)C2)C3)cc1 | 95* | -10 | 1 | -2 | 0
CCCc1nc(SCc2cccnc2)c2c(=O)n(C)c(=O)n(C)c2n1 | 84* | -15 | -16 | -2 | -2
CC1CCN(S(=O)(=O)c2cccc(C(=O)NNC(=O)c3ccco3)c2)CC1 | x | 3 | 5 | -4 | 2
CCOc1ccccc1NC(=O)/C(C#N)=C/c1c(C)nn(-c2ccc(F)cc2)c1Cl | 73* | -3 | -24 | -11 | 3
Cc1onc(-c2ccccc2)c1C(=O)NC(=S)NNC(=O)c1ccc(O)cc1O | 92* | 3 | 6 | -6 | 0
CC(=O)N1N=C(c2ccco2)CC1c1cc2ccc(C)cc2nc1Cl (configuration not stated) | x | -4 | 3 | 4 | 1
O=C(COC(=O)Cc1ccccc1F)Nc1ccc2c(c1)OCCO2 | -5 | x | -16 | -5 | 0
Cc1cc(Br)ccc1OCCCCNC(C)(C)C | 100* | -6 | 23 | x | -1
S=C(NCCN1CCOCC1)Nc1cccc2ccccc12 | 67* | -7 | -14 | 3 | -1
O=C(COc1ccc(Cl)cc1Cl)Nc1ccc(S(=O)(=O)NC2=NCCCCC2)cc1 | -7 | 1 | -19 | -9 | 0
Cc1cccc(C2c3[nH]c4ccccc4c3CCN2Cc2cccn2-c2ncccn2)c1 (configuration not stated) | 59* | -6 | -12 | 13 | -1
COc1cc(C(c2nnnn2C(C)(C)C)N2CCN(c3nc4ccccc4s3)CC2)ccc1O (configuration not stated) | 10 | -27 | 7 | -3 | -3
O=C(COc1ncnc2ccccc12)NCC1CCCO1 (configuration not stated) | -4 | -5 | 0 | -8 | 1
